Laboratory results taken from PMC9308755 (Chemmedchem, 2022).
Each block holds one compound with its values, some of them ahead of it.

Assays:
mouse TRPC5 = target: T1, mouse TRPC5 (Mus musculus, UniProt Q9QX29); test: Syncropatch automated patch clamp, inhibition of riluzole-induced TRPC5 currents; type: cell-based; conditions: for IC50: TRPC5 IC50, riluzole (30 μM)-induced TRPC5 current; for IC50 / TRPC5 activity (in words): Syncropatch
T1 sequence (Q9QX29 1-975): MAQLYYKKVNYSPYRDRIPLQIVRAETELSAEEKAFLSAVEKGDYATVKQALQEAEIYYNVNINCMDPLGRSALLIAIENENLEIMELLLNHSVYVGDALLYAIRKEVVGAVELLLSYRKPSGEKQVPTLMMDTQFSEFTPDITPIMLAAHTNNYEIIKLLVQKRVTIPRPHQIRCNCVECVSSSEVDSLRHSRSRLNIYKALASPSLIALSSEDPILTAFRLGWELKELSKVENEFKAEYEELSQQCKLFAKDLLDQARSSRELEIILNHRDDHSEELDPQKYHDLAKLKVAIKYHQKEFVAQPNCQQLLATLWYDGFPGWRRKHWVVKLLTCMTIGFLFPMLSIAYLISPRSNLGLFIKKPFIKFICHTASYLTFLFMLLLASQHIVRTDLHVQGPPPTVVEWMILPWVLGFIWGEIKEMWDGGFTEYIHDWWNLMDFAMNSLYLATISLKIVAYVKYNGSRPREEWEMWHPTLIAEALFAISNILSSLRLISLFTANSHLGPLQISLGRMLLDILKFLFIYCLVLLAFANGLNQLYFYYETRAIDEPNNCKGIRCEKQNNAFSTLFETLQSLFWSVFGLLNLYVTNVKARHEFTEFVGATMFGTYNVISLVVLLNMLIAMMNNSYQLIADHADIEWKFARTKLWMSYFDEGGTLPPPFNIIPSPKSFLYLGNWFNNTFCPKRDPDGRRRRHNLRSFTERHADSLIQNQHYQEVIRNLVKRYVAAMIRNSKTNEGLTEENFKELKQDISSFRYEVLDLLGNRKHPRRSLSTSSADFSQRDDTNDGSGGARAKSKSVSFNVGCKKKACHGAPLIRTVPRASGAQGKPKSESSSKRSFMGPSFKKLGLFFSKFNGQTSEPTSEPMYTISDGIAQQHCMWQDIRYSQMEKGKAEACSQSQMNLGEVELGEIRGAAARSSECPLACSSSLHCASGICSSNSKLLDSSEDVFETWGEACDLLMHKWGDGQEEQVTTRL
In short: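 Doxycycline-induced (0.5–1 μg/mL, 3 days) Flp-In T-REx-293 cells stably expressing mouse TRPC5, used in automated patch clamp. 200 ms ramps from −100 to +100 mV every 5–10 s. 30 μM riluzole activates currents and stays present with compound. Only cells with doubly-rectifying currents kept. % inhibition compares 3 ramps after vs before compound, normalized to a reference inhibitor at 3 μM. IC50 from three-parameter fit.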

[1] = Human liver microsome stability; type: in vitro ADME; conditions: liver microsomes
[2] = Mouse liver microsome stability; type: in vitro ADME; conditions: liver microsomes
[3] = Human plasma protein binding; type: in vitro ADME
[4] = Mouse plasma protein binding; type: in vitro ADME
In vivo rat cassette PK = conditions: for Brain / Plasma: Rat cassette (0.25 mpk); for Brain: brain level for Kp; for Plasma: plasma level for Kp; for Kp / C0 / MRT inf / Vd / clearance / half-life / AUC: rat, intravenous; for Kp: brain/plasma, 0.25 mpk; for C0 / MRT inf / Vd / clearance / half-life: in vivo; for C0 / MRT inf / Vd / clearance / half-life / AUC: 0.25 mg/kg; for AUC: plasma

TRPC5 activity (in words) (mouse TRPC5): moderate activity | IC50 (mouse TRPC5): 12.3 µM
Structure (SMILES): Cc1cc2nc(N3CCCC3)n(Cc3ccccc3)c2cc1C [14 b, 1‐Benzyl‐5,6‐dimethyl‐2‐(pyrrolidin‐1‐yl)‐1H‐benzo[d]imidazole]

TRPC5 activity (in words) (mouse TRPC5): not active
Structure (SMILES): O=S1(=O)CCN(c2nc3ccccc3n2Cc2ccc(Cl)cc2)CC1 [16 c, 4‐(1‐(4‐Chlorobenzyl)‐1H‐benzo[d]imidazol‐2‐yl)thiomorpholine‐1,1‐dioxide]

IC50 (mouse TRPC5): 1.78 ± 0.43 µM
Structure (SMILES): COc1ccc(Cn2c(N3CCCC3)nc3ccccc32)cc1F [9 g, 1‐(3‐Fluoro‐4‐methoxybenzyl)‐2‐(pyrrolidin‐1‐yl)‐1H‐benzo[d]imidazole]

IC50 (mouse TRPC5): 0.54 ± 0.23 µM | CLint scaled [1]: 38.1 mL/min/kg | hCLHEP [1]: 13.2 mL/min/kg | CLint scaled [2]: 370 mL/min/kg | mCLHEP [2]: 72.5 mL/min/kg | fraction unbound [3]: 0.068 | fraction unbound [4]: 0.053 | Brain (In vivo rat cassette PK): 41.8 | Plasma (In vivo rat cassette PK): 69.7 | Kp (In vivo rat cassette PK): 0.6 | C0 (In vivo rat cassette PK): 221 ng/mL | MRT inf (In vivo rat cassette PK): 38.5 min | Vd (In vivo rat cassette PK): 1.8 L/kg | clearance (In vivo rat cassette PK): 61.3 mL/min/kg | half-life (In vivo rat cassette PK): 38.4 min | AUC (In vivo rat cassette PK): 262 ng·h/mL
Structure (SMILES): N#Cc1cc(Cn2c(N3CCCC3)nc3ccccc32)ccc1F [9 o, 2‐Fluoro‐5‐((2‐(pyrrolidin‐1‐yl)‐1H‐benzo[d]imidazol‐1‐yl)methyl)benzonitrile]

IC50 (mouse TRPC5): 0.068 ± 0.106 µM | CLint scaled [1]: 127 mL/min/kg | hCLHEP [1]: 17.4 mL/min/kg | CLint scaled [2]: 867 mL/min/kg | mCLHEP [2]: 81.6 mL/min/kg | fraction unbound [3]: 0.014 | fraction unbound [4]: 0.036 | Brain (In vivo rat cassette PK): 163 | Plasma (In vivo rat cassette PK): 77.5 | Kp (In vivo rat cassette PK): 2.1 | C0 (In vivo rat cassette PK): 140 ng/mL | MRT inf (In vivo rat cassette PK): 37.9 min | Vd (In vivo rat cassette PK): 2.3 L/kg | clearance (In vivo rat cassette PK): 57.8 mL/min/kg | half-life (In vivo rat cassette PK): 43.3 min | AUC (In vivo rat cassette PK): 291 ng·h/mL
Structure (SMILES): CCCNc1nc2ccccc2n1Cc1ccc(Cl)cc1 [16 f, 1‐(4‐Chlorobenzyl)‐N‐propyl‐1H‐benzo[d]imidazol‐2‐amine]

IC50 (mouse TRPC5): 2.89 ± 0.7 µM
Structure (SMILES): C[C@@H]1CCCN1c1nc2ccccc2n1Cc1ccc(Cl)cc1 [16 e, (R)‐1‐(4‐Chlorobenzyl)‐2‐(2‐methylpyrrolidin‐1‐yl)‐1H‐benzo[d]imidazole]

TRPC5 activity (in words) (mouse TRPC5): not active
Structure (SMILES): CC1CCCCN1c1nc2ccccc2n1Cc1ccc(Cl)cc1 (stereo not shown) [16 a, 1‐(4‐Chlorobenzyl)‐2‐(2‐methylpiperidin‐1‐yl)‐1H‐benzo[d]imidazole]

IC50 (mouse TRPC5): 1.15 ± 0.33 µM
Structure (SMILES): COc1ccc2c(c1)nc(N1CCCC1)n2Cc1ccccc1 [14 h, 1‐Benzyl‐5‐methoxy‐2‐(pyrrolidin‐1‐yl)‐1H‐benzo[d]imidazole]

IC50 (mouse TRPC5): 1.15 ± 0.25 µM
Structure (SMILES): COc1ccc(Cn2c(N3CCCC3)nc3ccccc32)cc1 [9 f, 1‐(4‐Methoxybenzyl)‐2‐(pyrrolidin‐1‐yl)‐1H‐benzo[d]imidazole]

TRPC5 activity (in words) (mouse TRPC5): not as active as 1 | IC50 (mouse TRPC5): 7.55 ± 2.52 µM
Structure (SMILES): O=c1[nH]ncc(-c2ccc3c(c2)nc(N2CCCC2)n3Cc2ccccc2)c1Cl [14 n, 5‐(1‐Benzyl‐2‐(pyrrolidin‐1‐yl)‐1H‐benzo[d]imidazol‐5‐yl)‐4‐chloropyridazin‐3(2H)‐one]

IC50 (mouse TRPC5): 0.84 ± 0.23 µM | CLint scaled [1]: 239 mL/min/kg | hCLHEP [1]: 18.5 mL/min/kg | CLint scaled [2]: 3200 mL/min/kg | mCLHEP [2]: 87.6 mL/min/kg | fraction unbound [3]: 0.01 | fraction unbound [4]: 0.0217
Structure (SMILES): Fc1cc(Cl)ccc1Cn1c(N2CCCC2)nc2ccccc21 [9 n, 1‐(4‐Chloro‐2‐fluorobenzyl)‐2‐(pyrrolidin‐1‐yl)‐1H‐benzo[d]imidazole]

TRPC5 activity (in words) (mouse TRPC5): inactive
Structure (SMILES): O=C(c1ccccc1)n1c(N2CCCC2)nc2ccccc21 [9 u, Phenyl(2‐(pyrrolidin‐1‐yl)‐1H‐benzo[d]imidazol‐1‐yl)methanone]

TRPC5 activity (in words) (mouse TRPC5): inactive
Structure (SMILES): O=S(=O)(c1ccccc1)n1c(N2CCCC2)nc2ccccc21 [9 v, 1‐(Phenylsulfonyl)‐2‐(pyrrolidin‐1‐yl)‐1H‐benzo[d]imidazole]

IC50 (mouse TRPC5): 1.9 µM
Structure (SMILES): Cc1cccc(Cn2c(N3CCCC3)nc3ccccc32)c1 [9 l, 1‐(3‐Methylbenzyl)‐2‐(pyrrolidin‐1‐yl)‐1H‐benzo[d]imidazole]

TRPC5 activity (in words) (mouse TRPC5): not active
Structure (SMILES): CC1CCN(c2nc3ccccc3n2Cc2ccc(Cl)cc2)CC1 [16 b, 1‐(4‐Chlorobenzyl)‐2‐(4‐methylpiperidin‐1‐yl)‐1H‐benzo[d]imidazole]

IC50 (mouse TRPC5): 0.902 ± 0.34 µM
Structure (SMILES): Cc1ccc(Cn2c(N3CCCC3)nc3ccccc32)cc1 [9 k, 1‐(4‐Methylbenzyl)‐2‐(pyrrolidin‐1‐yl)‐1H‐benzo[d]imidazole]

Second part, the compound before the results:

Structure (SMILES): Fc1cccc(Cn2c(N3CCCC3)nc3ccccc32)c1 [9 b, 1‐(3‐Fluorobenzyl)‐2‐(pyrrolidin‐1‐yl)‐1H‐benzo[d]imidazole]
IC50 (mouse TRPC5): 1.49 ± 0.31 µM

Structure (SMILES): Fc1ccccc1Cn1c(N2CCCC2)nc2ccccc21 [9 a, 1‐(2‐Fluorobenzyl)‐2‐(pyrrolidin‐1‐yl)‐1H‐benzo[d]imidazole]
IC50 (mouse TRPC5): 2.69 µM

Structure (SMILES): Clc1ccc(Cn2c(N3CCCC3)nc3ccccc32)cc1 [9 e, 1‐(4‐Chlorobenzyl)‐2‐(pyrrolidin‐1‐yl)‐1H‐benzo[d]imidazole]
IC50 (mouse TRPC5): 0.44 ± 0.14 µM | CLint scaled [1]: 278 mL/min/kg | hCLHEP [1]: 18.7 mL/min/kg | CLint scaled [2]: 4260 mL/min/kg | mCLHEP [2]: 88.2 mL/min/kg | fraction unbound [3]: 0.013 | fraction unbound [4]: 0.013

Structure (SMILES): CC(C)CCNc1nc2ccccc2n1Cc1ccccc1 [7 g, 1‐Benzyl‐N‐isopentyl‐1H‐benzo[d]imidazol‐2‐amine]
IC50 (mouse TRPC5): 1.3 ± 0.31 µM

Structure (SMILES): c1ccc(Cn2c(CCN3CCCC3)nc3ccccc32)cc1 [7 j, 1‐Benzyl‐2‐(2‐(pyrrolidin‐1‐yl)ethyl)‐1H‐benzo[d]imidazole]
TRPC5 activity (in words) (mouse TRPC5): moderate activity

Structure (SMILES): CN1CCC(N2CCN(c3nc4ccccc4n3Cc3ccccc3)CC2)CC1 [7 h, 1‐Benzyl‐2‐(4‐(1‐methylpiperidin‐4‐yl)piperazin‐1‐yl)‐1H‐benzo[d]imidazole]
TRPC5 activity (in words) (mouse TRPC5): not productive

Structure (SMILES): Clc1ccc(Cn2c(N3CCCC3)nc3ccccc32)cn1 [9 t, 1‐((6‐Chloropyridin‐3‐yl)methyl)‐2‐(pyrrolidin‐1‐yl)‐1H‐benzo[d]imidazole]
IC50 (mouse TRPC5): 3.11 ± 0.94 µM | inhibition at 3 µM (mouse TRPC5; read-out: % Inhibition @ 3 μM): 127%

Structure (SMILES): CCCNc1nc2ccccc2n1Cc1ccccc1 [7 f, 1‐Benzyl‐N‐propyl‐1H‐benzo[d]imidazol‐2‐amine]
IC50 (mouse TRPC5): 0.72 ± 0.21 µM | CLint scaled [1]: 103 mL/min/kg | hCLHEP [1]: 16.8 mL/min/kg | CLint scaled [2]: 796 mL/min/kg | mCLHEP [2]: 80.9 mL/min/kg | fraction unbound [3]: 0.041 | fraction unbound [4]: 0.108

Structure (SMILES): Clc1cccc(Cn2c(N3CCCC3)nc3ccccc32)c1 [9 d, 1‐(3‐Chlorobenzyl)‐2‐(pyrrolidin‐1‐yl)‐1H‐benzo[d]imidazole]
IC50 (mouse TRPC5): 0.72 ± 0.21 µM

Structure (SMILES): c1ccc(Cn2c(N3CCCC3)nc3ccccc32)cc1 [7 c, 1‐Benzyl‐2‐(pyrrolidin‐1‐yl)‐1H‐benzo[d]imidazole]
IC50 (mouse TRPC5): 4.3 ± 1.63 µM | CLint scaled [1]: 164 mL/min/kg | hCLHEP [1]: 17.9 mL/min/kg | CLint scaled [2]: 530 mL/min/kg | mCLHEP [2]: 77.0 mL/min/kg | fraction unbound [3]: 0.044 | fraction unbound [4]: 0.036

Structure (SMILES): c1ccc(Cn2c(N3CCC4(CC3)CNC4)nc3ccccc32)cc1 [7 i, 7‐(1‐Benzyl‐1H‐benzo[d]imidazol‐2‐yl)‐2,7‐diazaspiro[3.5]nonane]
TRPC5 activity (in words) (mouse TRPC5): not productive

Structure (SMILES): Fc1ccc(Cn2c(N3CCCC3)nc3ccccc32)cc1 [9 c, 1‐(4‐Fluorobenzyl)‐2‐(pyrrolidin‐1‐yl)‐1H‐benzo[d]imidazole]
IC50 (mouse TRPC5): 0.59 ± 0.14 µM
